# High-throughput results: PubChem, Broad Institute
# N-glyco inh: blocks N-linked glycosylation in D54 reporter cells; D54 ERlucT glycosylation luciferase reporter, 24 h; percent of 100 nM tunicamycin response; reporter increase, % at 12.5 µM; 360,000 compounds, 0.23% hits;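 active = mean luciferase reporter signal, scaled so untreated is 0 and the glycosylation-blocking control 100, at or above a set limit in every replicate; inconclusive = mean reaches the limit but not every replicate does; inactive = mean below the limit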;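 also: luciferase carries N-glycosylation sites so blocking glycosylation raises the light; 0% = median of neutral control wells and 100% = median of 100 nM tunicamycin wells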
# EWS-Fli inh: EWS/Fli transcriptional activity inhibition; A673 NR0B1-luciferase reporter, viability-normalised; inhibition, % at 12.6 µM; 350,000 compounds, 0.67% hits;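 active = mean inhibition of at least 50% after viability correction, with every replicate also passing that limit; inconclusive = mean reaches 50% but only one of two replicates passes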;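 also: firefly luciferase signal divided by Alamar Blue viability fluorescence both relative to DMSO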
# Env fusion inh: blocks HIV Env-driven cell-cell fusion; HeLa-JRFL Env/CEM21 cell fusion, luciferase; inhibition, % at 12.3 µM; 360,000 compounds, 1.1% hits;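 active = mean replicate inhibition score of at least 50 and every replicate individually at or above 50; inconclusive = only one of the two criteria met; inactive = mean below 50 and not all replicates reaching 50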;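 also: 0% = plate neutral controls and 100% = maraviroc near 300 nM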
# MLL AF4-AF9 inh: inhibitors of human MLL-AF4/AF9 interaction; P42568; AlphaScreen, biotin-AF4 peptide binding to FLAG-AF9; inhibition, % at 10 µM; 350,000 compounds, 0.47% hits;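 active = every replicate reaching a set inhibition limit, whatever the replicate mean, cut at about 25% in these data; inconclusive = mean inhibition reaches that limit but some replicates miss it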;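 also: 0% = plate neutral control median and 100% = total signal loss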
# Target sequence (P42568 whole entry, looked up): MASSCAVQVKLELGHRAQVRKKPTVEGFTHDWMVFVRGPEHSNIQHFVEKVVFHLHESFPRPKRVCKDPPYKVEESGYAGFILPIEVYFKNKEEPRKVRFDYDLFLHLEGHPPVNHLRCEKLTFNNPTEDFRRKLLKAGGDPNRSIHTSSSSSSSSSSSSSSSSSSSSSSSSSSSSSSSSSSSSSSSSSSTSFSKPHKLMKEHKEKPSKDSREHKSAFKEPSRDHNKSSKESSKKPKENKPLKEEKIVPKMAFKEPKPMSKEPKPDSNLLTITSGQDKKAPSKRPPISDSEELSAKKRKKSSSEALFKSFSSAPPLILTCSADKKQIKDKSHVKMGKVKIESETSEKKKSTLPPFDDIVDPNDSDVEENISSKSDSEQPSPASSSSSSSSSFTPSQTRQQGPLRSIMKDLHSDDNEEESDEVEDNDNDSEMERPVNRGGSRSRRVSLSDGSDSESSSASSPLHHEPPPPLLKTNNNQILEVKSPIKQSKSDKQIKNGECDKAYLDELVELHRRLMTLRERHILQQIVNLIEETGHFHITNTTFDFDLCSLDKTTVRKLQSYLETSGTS
# FN deposition inh: fibronectin deposition inhibition; AH1F fibroblasts, Alexa488-fibronectin deposition fluorescence, overnight; inhibition, % at 12.6 µM; 350,000 compounds, 0.086% hits; AID 743247;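 active = mean inhibition across replicates of 30% or more, regardless of how many single replicates reach that level; inconclusive = mean under 30% yet at least half of replicates reach 30%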;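 also: positive control wells lacked labelled fibronectin entirely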
#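 Material: AH1F fibroblasts assembling fluorescent fibronectin matrix; amount: 10000 AH1F cells/well; medium: DMEM, 2% serum; reagent: Alexa488-fibronectin, 24 nM final in well; dosing: single compound dose, delivered by pin transfer; incubation: 1 h adhesion, overnight exposure; detection: fluorescence after three HBSS washes, excitation 485 nm, emission 525 nm; measure: fibronectin deposition inhibition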
# PAX8 inh HTS: PAX8 transcriptional activity inhibition; RMG-I TPO-luciferase reporter, SteadyGlo, 24 h; inhibition, % at 12.6 µM; 360,000 compounds, 1.2% hits; AID 652154;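 active = mean replicate inhibition at least 60% with every replicate also reaching 60%; inconclusive = only one of the two criteria is met; inactive = mean below 60% and not all replicates reaching 60%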;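 also: luciferase light reporting Pax8 driven TPO promoter activity; plate controls were median of neutral control wells for no effect and mitoxantrone controls for full effect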
# Starred values were filed as active, the others as inactive; ? = inconclusive; . = not tested or not shown; [ ] = remark or other dose. A selection: hits, their analogues and other compounds. The true share with any hit is near 2.5%.
SMILES,N-glyco inh,EWS-Fli inh,Env fusion inh,MLL AF4-AF9 inh,FN deposition inh,PAX8 inh HTS
C[C@H]1CN([C@@H](C)CO)C(=O)c2cc(NC(=O)Cn3cnnn3)ccc2O[C@H]1CN(C)C(=O)Nc1ccc(F)cc1,.,0.7,-5.4[16.7 µM],-1.4,-1.5,-14.8
Cc1cc(NCCCN(C)C)n2c(nc3ccccc32)c1C#N,34.1*,-9.9,20.7,-0.7,0.8,-3.5
O=C(Nc1cccc([N+](=O)[O-])c1)c1ccc([N+](=O)[O-])o1,?,42.1,-12.4,0.2,1.8,?
NC(N)=NC(=O)c1nc(Cl)c(N2CCCCCC2)nc1N,-4.2,6.7,61.7*,14.9,.,-54.0
O=C(c1cc(O)c(O)c([N+](=O)[O-])c1)c1ccccc1F,-0.6,0.9,9.1,25.7*,6.4,9.3
CN1CCN(C(=O)C[C@@H]2CC[C@@H]3[C@H](COC[C@@H](O)CN3Cc3ccc4c(c3)OCO4)O2)CC1,.,3.8,.,-0.7,5.0,-4.1
C[C@@H]1CN([C@@H](C)CO)C(=O)Cc2cc(NC(=O)CCC(F)(F)F)ccc2O[C@H]1CN(C)C(=O)Nc1ccc(F)cc1,.,-3.4,.,-4.4,.,4.7
CCOc1ccccc1N(C(=O)CNC(=O)c1ccco1)C(C(=O)NC1CCCC1)c1cccnc1 (stereo not drawn),0.4,.,77.4*,.,-1.3,-1.9
C[C@@H](NC(=O)c1nc[nH]c1C(=O)N1CCN(c2ccccc2)CC1)c1ccccc1,27.8*,0.8,9.1,2.1,1.8,-28.7
C[C@@H]1CN([C@@H](C)CO)C(=O)c2cc(NC(=O)Nc3cccc4ccccc34)ccc2O[C@@H]1CN(C)CC1CCCCC1,.,76.9*,.,11.8,.,.
C[C@@H]1CN([C@H](C)CO)C(=O)Cc2cc(NC(=O)Nc3cccc4ccccc34)ccc2O[C@H]1CN(C)C(=O)Nc1ccc(C(F)(F)F)cc1,.,1.6,12.9[16.7 µM],1.7,.,.
CCOc1cc(CNc2cccc3[nH]c(C)nc23)ccc1OC,7.5,0.6,9.8,30.3*,7.9,4.5
CC(C)C[C@H]1CNC(=S)N1C[C@H]1CCCN1C[C@H](Cc1ccc(O)cc1)N1C[C@H](Cc2ccccc2)N(CC2CCCCCC2)C1=S,-4.4,-2.8,94.0*,?,-0.4,-8.8
O=C(Nc1ccccc1)Nc1cc(Cl)cc(Cl)c1,-4.2,.,.,.,.,.
Cc1ccccc1S(=O)(=O)N(C)C[C@@H]1OCc2cn(nn2)CCCC(=O)N([C@@H](C)CO)C[C@@H]1C,.,-0.7,-5.0[16.7 µM],-1.3,6.2,.
COc1ccccc1/C=N/NC(=O)c1cc2c(OC)c(OC)ccc2[nH]1,33.8*,18.9,-139.5,7.9,3.7,18.7
COc1ccc2c3c(n(C)c2c1)[C@@H](CO)N(C(=O)CN(C)C)CC31CCN(Cc2nccs2)CC1,.,-9.8,.,-0.9,.,.
COCC(=O)N1C[C@H](C)[C@H](OC)CN(C)C(=O)c2ccc(NC(=O)Nc3cccc(F)c3)cc2OC[C@@H]1C,.,56.4*,.,.,10.3,.
C[C@H]1CN([C@@H](C)CO)C(=O)c2cccc(NC(=O)Nc3ccc(C(F)(F)F)cc3)c2O[C@H]1CN(C)C(=O)Nc1ccc2c(c1)OCO2,.,-18.7,-33.5[16.7 µM],.,.,-50.5
Cc1ccc(S(=O)(=O)N(C)C)cc1NC(=O)CN1C(=O)NC2(CCCCCC2)C1=O,1.8,.,-7.3,2.9,9.9,-1.3
C[C@H]1CCCCO[C@@H](CN(C)Cc2ccccc2)[C@@H](C)CN([C@@H](C)CO)C(=O)c2cc(NC(=O)Nc3ccc(C(F)(F)F)cc3)ccc2O1,.,23.7,68.1*[16.7 µM],-1.6,0.1,108.5*
CCN(CC)c1ccc(NC(=S)NC(=O)C2CCC2)cc1,-1.1,-32.3,-247.0,25.7*,.,-62.8
CC(=Cc1ccccc1)C=C1SC(=S)N(CCCC(=O)Nc2ccc(C(=O)O)c(O)c2)C1=O,0.4,-8.7,11.3,13.5,-5.7,-23.8
CC1CCCN(C(=O)c2ccc(S(=O)(=O)N3CCC(c4nc5ccccc5s4)CC3)cc2)C1 (stereo not drawn),-1.4,.,67.8*,.,-6.7,.
CC(C)(C)OC(=O)NCCCC[C@H](NC(=O)c1[nH]cnc1C(=O)Nc1ccc(CNC(=O)OC(C)(C)C)cc1)C(=O)OC(C)(C)C,.,38.8,72.0*,-1.6,8.9,110.0*
SMILES,N-glyco inh,EWS-Fli inh,Env fusion inh,MLL AF4-AF9 inh,FN deposition inh,PAX8 inh HTS
Cn1c(NCc2ccccc2)nc2cc(-c3ccccc3)sc2c1=O,-1.4,-32.5,3.1,-0.3,-9.2,0.7
CO[C@@H]1CN(C)C(=O)c2ccc(NS(=O)(=O)CC(F)(F)F)cc2OC[C@@H](C)NC[C@@H]1C,.,-1.8,-14.9[16.7 µM],-1.6,-4.7,50.0
C=CCc1cc(C)ccc1OCCOCCC(C(=O)OCC)C(=O)OCC,2.6,3.2,.,1.8,5.5,79.0*
C[C@H](CO)N1C[C@H](C)[C@@H](CN(C)C(=O)Cc2ccccc2)Oc2cc(C#Cc3ccccc3F)ccc2S1(=O)=O,.,33.7,10.6[16.7 µM],-6.9,.,73.5*
Cc1ccc(S(=O)(=O)Nc2ccc3c(c2)C(=O)N([C@H](C)CO)C[C@H](C)[C@@H](CN(C)S(=O)(=O)c2ccc(F)cc2)OCCCC[C@H](C)O3)cc1,.,-10.8,-21.6[16.7 µM],-1.3,.,85.5*
O=S(=O)(c1cccc2cccnc12)N1CCc2ccccc21,-2.4,.,.,.,.,.
C[C@@H]1CCCCO[C@H](CN(C)Cc2ccc(C(F)(F)F)cc2)[C@@H](C)CN([C@@H](C)CO)C(=O)c2cc(NC(=O)Nc3ccc(C(F)(F)F)cc3)ccc2O1,.,-12.6,?,.,-0.4,3.3
Cc1cccc(-c2cc(N3CCCN(C)CC3)n3nccc3n2)c1,0.8,6.7,-4.1,30.0*,-2.7,10.0
C[C@@H]1CN([C@H](C)CO)C(=O)Cc2cc(NC(=O)Cn3cnnn3)ccc2O[C@H]1CN(C)Cc1ccccc1,.,-3.9,-8.9[16.7 µM],-0.9,.,-6.5
COc1cc(O)c(C(CC(=O)N2CCN(c3ccccc3)CC2)c2ccc(N(C)C)cc2)c(OC)c1 (stereo not drawn),1.4,-9.0,-351.6,27.5*,16.6,-10.4
COc1ccc(S(=O)(=O)Nc2ccc3c(c2)C(=O)N([C@H](C)CO)C[C@@H](C)[C@@H](CN(C)S(=O)(=O)c2cn(C)cn2)O3)cc1,.,-11.8,-3.0[16.7 µM],-2.1,.,.
FC(F)(F)c1nc(N2CCCC2)ncc1-c1nnnn1-c1ccc(Cl)cc1,-2.1,.,58.0*,.,.,.
CCn1c(O)c(N=Nc2ccc3ccccc3n2)c2ccccc21,-6.4,-121.1,-124.3,7.2,2.6,-215.6
CO[C@H]1CN(C)C(=O)c2cc(NC(=O)C3CC3)ccc2OC[C@@H](C)N(Cc2ccc(F)cc2)C[C@@H]1C,.,-2.4,.,3.4,-7.5,5.5
C[C@@H]1CN([C@@H](C)CO)C(=O)c2cc(NC(=O)Nc3cccc4ccccc34)ccc2O[C@@H](C)CCCCO[C@@H]1CN(C)CC1CCCCC1,.,81.7*,15.6[16.7 µM],-12.6,.,9.1
CO[C@H]1CN(C)C(=O)c2cc(NS(=O)(=O)c3ccc(Cl)cc3)ccc2OC[C@@H](C)N(C)C[C@@H]1C,.,-1.3,60.9*[16.7 µM],-0.5,2.1,8.9
CCOc1ccc(-n2c(-c3ccc(Cl)cc3)c[n+]3c2SCC3)cc1,2.3,23.4,-3.0,1.8,17.3,86.3*
C[C@H](CO)N1C[C@H](C)[C@@H](CN(C)Cc2ccccc2)OCCCC[C@H](C)Oc2ccc(NC(=O)Nc3ccccc3)cc2C1=O,.,-1.3,1.6[16.7 µM],8.3,4.2,15.8
